≈ marks a conversion by molar mass, not a printed value. Calls of active or inactive are those of the source. The rule behind the calls is not given here.
Columns and labels:
[1] = system: Mycobacterium tuberculosis; assay: Antimycobacterial activity against Mycobacterium tuberculosis H37Rv infected in BALB/c mouse model assessed as reduction in CFU counts in lung at 100 mg/kg administered daily via oral gavage for 5 days per week measured after 28 days post dosage relative to control; format: functional
Summary of the method: (§1)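 Female BALB/c mice, 4-6 weeks old, aerosol-infected with H37Rv (about 10^3 CFU); five mice taken on day 1 for lung implantation CFU. From day 1, 12.5, 25, 50 or 100 mg/kg in 0.5% carboxymethylcellulose by daily oral gavage, 5 days/week. Ethambutol 100 mg/kg as positive control, untreated infected mice as negative, 5 mice per group. Lung homogenates plated on 7H11 selective agar on days 14 and 28.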

[2] = system: Mycobacterium tuberculosis; assay: Inhibition of MmpL3 in clinical isolates of drug sensitive Mycobacterium tuberculosis V4207 after 7 to 14 days by alamar blue assay
[3] = system: Mycobacterium tuberculosis; assay: Antimycobacterial activity against Mycobacterium tuberculosis H37Rv infected in BALB/c mouse model assessed as protection against mouse mortality at 12.5 to 100 mg/kg administered daily via oral gavage for 5 days per week measured after 14 to 28 days post dosage; format: functional, organism-based
[4] = Tmax in BALB/c mouse plasma at 100 mg/kg administered via oral gavage after 0.25 to 24 hrs by LC-MS analysis; format: ADME, organism-based
Summary of the method: (§2)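 Female BALB/c mice (20 g) got a single 100 mg/kg oral gavage dose. Three animals were sacrificed per time point at 0, 0.25, 0.5, 1, 2, 4, 8 and 24 h. Cardiac blood was spun at 12 000g, 4 °C for plasma. Lungs were bead-beaten in water and the supernatant taken. Both matrices were quantified by LC-MS/MS with an indole-2-carboxamide internal standard. Parameters came from noncompartmental analysis.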

[5] = Mutagenicity in Salmonella typhimurium TA1535; format: toxicity; settings: salmonella enterica subsp. enterica serovar typhimurium
[6] = Mutagenicity in Salmonella typhimurium TA98 assessed as increase in ratio of revertant colonies at 500 microg/plate in presence of S9 liver fraction relative to control; format: toxicity, subcellular; settings: salmonella enterica subsp. enterica serovar typhimurium
Summary of the method: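 Bacterial reverse mutation test in S. typhimurium TA98 with S9 liver fraction, at 500 and 5000 μg/plate. Revertant colony count expressed as a ratio to the DMSO solvent control; 2-aminoanthracene as positive control.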

[7] = system: Mycobacterium tuberculosis; assay: Antimycobacterial activity against Mycobacterium tuberculosis H37Rv infected in BALB/c mouse model assessed as reduction in CFU counts in lungs administered daily via oral gavage for 5 days per week measured after 14 to 28 days post dosage relative to control; format: functional, organism-based; summary of the method: as §1
[8] = biological target: T1, Aryl hydrocarbon receptor (Homo sapiens, UniProt P35869); assay: Transactivation of AhR (unknown origin) assessed as upregulation of CYP1A2 at 3 to 8 microg/ml; format: ADME
T1 sequence (P35869 whole entry): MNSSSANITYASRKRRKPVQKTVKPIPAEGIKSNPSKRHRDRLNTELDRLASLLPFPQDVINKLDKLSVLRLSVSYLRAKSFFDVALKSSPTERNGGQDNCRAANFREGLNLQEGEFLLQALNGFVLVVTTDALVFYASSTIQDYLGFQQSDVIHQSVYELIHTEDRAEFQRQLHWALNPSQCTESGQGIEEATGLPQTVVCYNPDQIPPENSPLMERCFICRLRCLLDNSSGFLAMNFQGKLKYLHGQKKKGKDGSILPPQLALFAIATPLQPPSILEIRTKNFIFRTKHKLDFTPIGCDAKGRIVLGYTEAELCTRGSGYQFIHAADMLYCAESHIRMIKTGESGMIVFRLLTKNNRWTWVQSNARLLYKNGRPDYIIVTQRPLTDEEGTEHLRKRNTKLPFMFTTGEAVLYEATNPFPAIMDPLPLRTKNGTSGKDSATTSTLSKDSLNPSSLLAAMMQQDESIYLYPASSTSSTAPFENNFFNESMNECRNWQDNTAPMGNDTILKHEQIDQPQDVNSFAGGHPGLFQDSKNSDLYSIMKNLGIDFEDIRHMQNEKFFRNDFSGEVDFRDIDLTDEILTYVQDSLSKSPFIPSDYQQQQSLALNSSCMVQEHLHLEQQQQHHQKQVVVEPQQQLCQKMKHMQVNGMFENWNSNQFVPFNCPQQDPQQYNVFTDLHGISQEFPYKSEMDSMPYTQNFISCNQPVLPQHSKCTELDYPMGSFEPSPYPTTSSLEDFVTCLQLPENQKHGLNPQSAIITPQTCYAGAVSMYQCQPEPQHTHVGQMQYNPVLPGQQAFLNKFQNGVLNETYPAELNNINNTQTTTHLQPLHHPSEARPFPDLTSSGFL
Summary of the method: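 Nuclear receptor reporter-gene induction assay, with reporters coupled to PXR, CAR or AhR. Compound was tested at 0.1–1, 3 and 8 μg/mL. Positive controls were rifampin for PXR, CITCO for CAR and 3-methylcholanthrene for AhR.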

[9] = AUClast in BALB/c mouse lung at 100 mg/kg administered via oral gavage after 0.25 to 24 hrs by LC-MS analysis; format: ADME, organism-based; settings: in vivo
Summary of the method: (§3)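 Female BALB/c mice (20 g), single oral gavage dose of 100 mg/kg. Cardiac blood and lungs taken at 0, 0.25, 0.5, 1, 2, 4, 8 and 24 h (n = 3 per time point). Plasma separated by centrifugation; lungs bead-beaten in water and supernatant recovered. Drug quantified by LC-MS/MS against an indole-2-carboxamide internal standard. Parameters derived by noncompartmental analysis.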

[10] = Permeability across basolateral to apical side in human Caco2 cells; format: ADME, cell-based; settings: Caco-2, read-out: permeability
[11] = Tmax in BALB/c mouse lung at 100 mg/kg administered via oral gavage after 0.25 to 24 hrs by LC-MS analysis; format: ADME, organism-based; summary of the method: as §2
[12] = Mean residence time (last) in BALB/c mouse plasma at 100 mg/kg administered via oral gavage by LC-MS analysis; format: ADME, organism-based; summary of the method: as §3
[13] = system: Mycobacterium tuberculosis; assay: Antimycobacterial activity against Mycobacterium tuberculosis H37Rv assessed as growth inhibition at 0.25 times MIC after 7 to 14 days in presence of 0.25 times MIC of rifampin by alamar blue assay based by Bliss synergy model analysis; format: functional
Summary of the method: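 Checkerboard of 2-fold dilutions, 4.0 to 0.0313 × MIC of each drug combined with rifampin. M. tuberculosis H37Rv at 1 × 10^4 CFU per well in 200 μL. Single-drug, blank and full-growth controls included. alamarBlue read-out, percent inhibition calculated. Bliss independence applied to wells below 1 × MIC; Δfaxy > 0 taken as synergy, < 0 as antagonism.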

[14] = system: Mycobacterium tuberculosis; assay: Antimycobacterial activity against Mycobacterium tuberculosis H37Rv infected in BALB/c mouse model assessed as reduction in CFU counts in lung at 200 mg/kg administered daily via oral gavage for 5 days per week measured after 28 days post dosage relative to control; format: functional
Summary of the method: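 Bactericidal-dose model in aerosol-infected BALB/c mice given 25, 50, 100 or 200 mg/kg orally in 0.5% carboxymethylcellulose in water for 4 weeks. Lung CFU compared with the count at treatment initiation; survival also recorded.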

## C[C@@H]1[C@H]2C[C@@H](C[C@H]1NC(=O)c1cc3c(F)cc(F)cc3[nH]1)C2(C)C
[1]
  Activity: 2.12 log10CFU
[2]
  MIC: 23 µM (≈ 7.65 µg/mL)
[3]
  Activity: Active
[4]
  Tmax: 4 h
[5]
  Activity: Non-Toxic
[6]
  fold change (FC): 2.5
[7]
  Activity: Dose-dependent effect
[8]
  Activity: Active
[9]
  AUClast: 51 µg·h/g
[10]
  Papp B→A: 0.25 ×10⁻⁶ cm/s
[11]
  Tmax: 4 h
[12]
  MRT last: 7.28 h
[13]
  growth inhibition (GI): 99.4%
[14]
  Activity: 0.6 log10CFU

— ChEMBL document CHEMBL4477209, “Indole-2-carboxamide-based MmpL3 Inhibitors Show Exceptional Antitubercular Activity in an Animal Model of Tuberculosis Infection” (J Med Chem, 2016)
